m5-HT2A agonist = mouse HTR2A agonism via beta-arrestin recruitment. AID 624169. P35363. hit rate 0.66% among 360,000. activation, % at 7.6 µM. CHO-K1 mHTR2A beta-arrestin complementation, luminescence; percent of 30 µM serotonin response;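 active means activation above a run cutoff, the mean activation of all tested compounds plus 3 SD, cut at about 14% in these data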;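 further: 0% = plate median of compound wells and 100% = 30 µM serotonin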
Target sequence (P35363 whole entry, looked up): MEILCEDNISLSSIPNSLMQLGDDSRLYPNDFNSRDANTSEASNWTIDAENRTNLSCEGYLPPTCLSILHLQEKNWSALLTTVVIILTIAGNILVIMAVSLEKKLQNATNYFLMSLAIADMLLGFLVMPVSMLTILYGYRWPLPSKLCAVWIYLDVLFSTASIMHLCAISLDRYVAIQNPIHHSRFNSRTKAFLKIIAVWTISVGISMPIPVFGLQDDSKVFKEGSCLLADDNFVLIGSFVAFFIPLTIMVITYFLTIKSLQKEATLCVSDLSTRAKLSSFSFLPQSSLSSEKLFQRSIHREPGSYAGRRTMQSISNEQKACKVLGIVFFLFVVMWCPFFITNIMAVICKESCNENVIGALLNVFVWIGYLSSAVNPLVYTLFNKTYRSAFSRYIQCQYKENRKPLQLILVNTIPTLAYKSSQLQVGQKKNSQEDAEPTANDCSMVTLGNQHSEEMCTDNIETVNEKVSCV
IMP-1 inh = inhibitors of Pseudomonas aeruginosa IMP-1 metallo-beta-lactamase; purified IMP-1, nitrocefin hydrolysis, epi-absorbance fluorescence; inhibition, % at 5.6 µM; hit rate 0.45% among 290,000;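 active means inhibition above the mean plus 3 SD of all compounds in the same screening run, cut at about 4.5% in these data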;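 further: 0% = IMP-1 with DMSO and 100% = DMSO wells lacking enzyme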
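System: Purified IMP-1 | Read-out basis: Percent enzyme inhibition | Controls: IMP-1 with DMSO as 0%, enzyme-free DMSO as 100% | Replicates: One well per compound | Doses: 5.6 µM nominal single concentration | Detection: Epi-absorbance fluorescence, 480 nm excitation, 530 nm emission | Incubation: 25 °C, 15 min preincubation, 25 min reaction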
dFosB act-1 = enhances mouse delta FosB homodimer DNA binding; activation, % at 25 µM; purified delta FosB, TAMRA-CDK5 oligo fluorescence polarization; percent of positive-control signal above neutral wells; P13346; hit rate 0.99% among 340,000; AID 493131;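 active means mean activation above about 17%, with every replicate also reaching it, limit read from the data, passing the limit was not always enough; inconclusive means only one of the two conditions met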
VIM-2 inh = inhibitors of Pseudomonas aeruginosa VIM-2 metallo-beta-lactamase. purified VIM-2, nitrocefin hydrolysis, epi-absorbance fluorescence. inhibition, % at 5.6 µM. hit rate 0.89% among 290,000;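 active means inhibition above the mean of all tested compounds plus 3 SD, cutoff set per screening run, cut at about 7.5% in these data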;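 further: red hydrolysis product quenches plate fluorescence so inhibitors raise well fluorescence; 0% = enzyme with DMSO and 100% = DMSO without enzyme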
dFosB act-2 = enhances mouse delta FosB homodimer binding to DNA | shares compounds with dFosB act-1 | purified delta FosB, TAMRA-CDK5 oligo fluorescence polarization; normalised: neutral wells 0, positive control 100 | activation, % at 24.9 µM | 2,400 tested, under 10 active;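 active means highest replicate activation at or above 34% and every replicate reaching that threshold; inconclusive means meets only one of the two criteria; inactive means meets neither criterion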;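 further: higher polarization means more probe DNA bound by delta FosB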
* = called active by the depositor; ? = inconclusive; . = no result shown. An excerpt weighted towards active compounds, which were near 2.5% of everything screened.

SMILES | m5-HT2A agonist | IMP-1 inh | dFosB act-1 | VIM-2 inh | dFosB act-2
Cc1ccc(S(=O)(=O)N2CCN(C(=O)COC(=O)/C=C/c3ccc([N+](=O)[O-])cc3)CC2)c(C)c1 | 2 | . | 24* | . | -3
COc1ccccc1C=NN=C(N)C(N)=NN=Cc1ccccc1OC | -7 | . | 70* | . | ?
CCC(=O)c1cn(/C(=C\C(=O)OC(C)(C)C)CCC(OC)OC)cc1CC | 1 | . | -1 | . | .
NS(=O)(=O)c1ccc(CCNC(=O)c2ccc(Cn3c(=O)[nH]c4ccccc4c3=O)cc2)cc1 | 0 | -3 | 34* | -4 | -10
N#Cc1ccc(CN2CCN(C(=O)C3CC(=O)N(c4ccccc4F)C3)CC2)cc1 (stereo not drawn) | 4 | . | 2 | . | .
O=C(Cn1nnc(-c2ccc(F)cc2)n1)Nc1ccc2c(c1)OCCO2 | 10 | -1 | 36* | -1 | 6
COc1ccc(C(=O)c2c[nH]cc2-c2ccccc2)cc1 | -3 | -1 | 4 | -2 | .
COc1ccc2oc(C(=O)Nc3nc4ccc(S(C)(=O)=O)cc4s3)c(C)c2c1 | 11 | . | 61* | . | 7
O=C(Nc1cccc(-n2cnnn2)c1)c1cc2ccccc2o1 | 0 | -3 | 37* | -3 | 6
COc1ccc2nc(N(CCN(C)C)C(=O)/C=C/c3cccs3)sc2c1 | -8 | -2 | 42* | -2 | -8
Brc1ccc([C@H]2CN3CCSC3=N2)cc1 | -6 | . | 2 | . | .
Cc1cc(Nc2ccc3c(c2)OCCO3)c2cc(Cl)ccc2n1 | 4 | 0 | 29* | 8.2* | -8
CCCNC(=O)C1CCN(S(=O)(=O)c2c(C)noc2/C=C\c2ccc(OC)cc2)CC1 | -8 | -2 | -4 | -1 | .
CCCCc1nnc(NC(=O)CCS(=O)(=O)c2ccc(Cl)cc2)s1 | -1 | . | 24* | . | 2
CCN(CC)CCN(C(=O)C1=COCCO1)c1nc2ccc(C)cc2s1 | -10 | -1 | -18 | 1 | .
N#C/C(=C\c1cn(Cc2ccc(F)cc2)c2ccccc12)C(=O)NCc1ccco1 | -6 | -2 | 4 | -1 | .
CCOC1=C2CN(S(=O)(=O)c3ccc(C)cc3)[C@H](c3ccccc3)C[C@@H]2N(S(=O)(=O)c2ccc(C)cc2)[C@H](c2ccccc2)C1 | 0 | . | . | . | .
O=C(Cn1cnc2sc3c(c2c1=O)CCCC3)NCC(=O)Nc1ccc(F)cc1F | 3 | -2 | 36* | -2 | 0
COc1ccc(CNC(=S)NCc2ccc(Cl)cc2)cc1OC | -5 | -2 | -6 | -5 | .
Cc1ccc(NC(=O)Cn2c(=O)n(Cc3ccco3)c(=O)c3ccccc32)c(C)c1 | 5 | -5 | 32* | -2 | 2
O=C(CSc1nc2ccc(Cl)cc2[nH]1)NC1CCCc2ccccc21 (stereo not drawn) | -4 | 1 | 19* | 0 | 5
Cc1nc2nc(NC(=O)c3ccco3)nn2c(C)c1Cl | 1 | -3 | 0 | -4 | .
Cc1ccc(-c2cc(C(F)F)nc3sc4c(=O)[nH]cnc4c23)cc1 | -3 | . | 33* | . | 0
Cc1ccc(-c2noc(CCC(=O)Nc3ccccc3C)n2)cc1 | 0 | -1 | 2 | -1 | .
Cn1c(SCC(=O)c2ccc3c(c2)NC(=O)CO3)nc2ccccc21 | -2 | -3 | 39* | 0 | 10
SMILES | m5-HT2A agonist | IMP-1 inh | dFosB act-1 | VIM-2 inh | dFosB act-2
O=C(Nc1nc2c(Cl)ccc(Cl)c2s1)C1CC1 | 3 | -2 | 28* | -1 | 0
CCCCN(CC)CCNC(=O)c1cn(C)c(=O)c2c1c1ccccc1n2C | 6 | -5 | -5 | 6 | .
COc1cc(OC)c(NC(=O)c2sc3ncn(CC(=O)N4CCN(c5ccccn5)CC4)c(=O)c3c2C)cc1Cl | -4 | -3 | 24* | -2 | 0
COc1ccc(Cl)cc1-c1cc(C(=O)NCc2ccc(C(F)(F)F)cc2)[nH]n1 | -2 | . | . | . | .
CCOc1ccccc1CNC(=O)Cn1nc(C)c2c(C)n(-c3ccc(C)cc3)nc2c1=O | 6 | 4 | 53* | -6 | 1
COc1cc(CCN2C(=O)c3cccc4cccc(c34)C2=O)c(S(=O)(=O)NCCCO)cc1OC | 5 | 0 | 20* | 3 | -1
COc1ccc(C(=O)Nc2cccc(-c3ccc(N4CCOCC4)nn3)c2)cc1 | -4 | . | -7 | . | .
CC1(C(=O)NCc2ccccc2)CSCC(=O)N1CC(F)(F)F (stereo not drawn) | -3 | . | . | . | .
O=C(CCNC(=O)c1ccc([N+](=O)[O-])cc1)Nc1cccc(S(=O)(=O)N2CCOCC2)c1 | 6 | . | -7 | . | .
O=[N+]([O-])c1cc2c(cc1/C=N/Nc1nc(Nc3ccccc3)nc(N3CCCCC3)n1)OCO2 | -6 | -3 | 38* | -4 | 0
O=C(Nc1nccs1)c1cn(-c2ccccc2)nc1-c1ccncc1 | -1 | -3 | 36* | -3 | 1
O=C(COc1ccc2c(c1)OCO2)Nc1ccc2c(c1)oc1ccccc12 | 0 | 0 | 81* | 0 | 3
CO/N=C(/C(=O)N[C@@H]1C(=O)N2C(C(=O)O)=CCS[C@H]12)c1cnc(N)s1 | 3 | 0 | . | 0 | .
Cc1ccc(NC(=O)CCC(=O)NNC(=O)COc2cccc3ccccc23)c(C)c1 | 0 | -4 | 33* | -5 | 5
Cn1c(C(=O)N2CCCC2)cc2c(=O)n(C)c3ccccc3c21 | 3 | -3 | -8 | 5 | .
CCc1nnc(NC(=O)Cn2c(=O)oc3ccccc32)s1 | 2 | -4 | 6 | -4 | .
Cc1cc(C)c(OCC(=O)Nc2ccc(NC(=O)c3ccco3)cc2)c([N+](=O)[O-])c1 | 3 | -1 | 18* | -3 | 0
Cc1ccc2nc(-c3ccc(NC(=O)COC(=O)c4ccc(Br)o4)cc3)sc2c1 | -2 | -2 | 35* | 0 | 2
COc1cc(/C=C/C(=O)OCC(=O)N(CC(C)C)c2c(N)n(Cc3ccccc3)c(=O)[nH]c2=O)ccc1O | 4 | . | 0 | . | .
COc1ccc(OC)c(/C=N/NC(=O)CSc2cc(C)nc3c(OC)cccc23)c1 | -6 | -2 | 37* | -3 | 5
COC(=O)c1c(C(=O)OC)c(-c2ccc(F)cc2)n2c1CSC2 | -2 | -3 | -4 | 0 | .
COc1ccc(C(=O)N/C(=C\c2cn(C)c3ccccc23)C(=O)NCCN2CCOCC2)cc1OC | -8 | -1 | -6 | 0 | .
CCOc1ccc(/C=N/NC(=O)c2nnn(-c3nonc3N)c2COc2ccc(F)cc2)cc1 | 11 | -2 | 40* | -2 | -1
Cc1cccc(C)c1NC(=O)C(c1ccccc1OC(F)(F)F)N1CCN(C)CC1 (stereo not drawn) | -6 | . | . | . | .
CCOC(=O)c1sc(NC(=O)CCc2ccc(OC)cc2)nc1C | 6 | -2 | 25* | 0 | 0
CC(OC(=O)c1cc2ccccc2cc1O)C(=O)Nc1ccc(S(N)(=O)=O)cc1 (stereo not drawn) | -2 | -2 | 25* | -2 | 0
Cc1cc(C)n2nc(CC#N)c(C#N)c2n1 | 3 | -2 | -3 | -1 | .

Compound activity as filed in PubChem BioAssay.
